High-throughput results as filed in PubChem BioAssay.
Rows were chosen to be rich in hits. Some 3% of all compounds tested hit in one or more screens of this group.
Cneo AK release – causes C. neoformans cell lysis; adenylate kinase release luminescence, 4 h; normalised: neutral wells 0, clomiphene wells 100; lysis activity, % at 15 µM; actives 0.2% (n = 360,000);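 active means mean lysis activity across replicates of at least 80%, whatever share of replicates individually reach that level; inactive means mean lysis activity below 80%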
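Material – log-phase Cryptococcus neoformans yeast cells · Input – 5 × 10^6 yeast cells/mL · Medium – fresh YPD growth medium · Doses – single compound concentration per well · Timing – static 4 h at 37 °C with compound, 1 h detection · Detection – adenylate kinase release luminescence · Read-out – signal increase indicating cell lysis · Control set – Clomiphene as positive lysis control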
PGC1a acetyl inh – modulators of PGC1a acetylation. U2OS PGC1a acetylation, AlphaScreen anti-acetyl-lysine; with virally co-expressed GCN5 acetyltransferase. inhibition, % at 15.6 µM. actives 0.17% (n = 350,000). AID 651687;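 active means every replicate shows inhibition of at least 40%; inconclusive means mean inhibition at least 40% but some replicate below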
S100A4 inh HTS – S100A4-myosin IIA interaction inhibition | S100A4/TAMRA-MyoIIA peptide fluorescence polarization | inhibition, % at 10.7 µM | actives 0.14% (n = 360,000) | AID 652163;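 active means mean inhibition of at least 70% across replicates, with every replicate also reaching that level; inconclusive means mean inhibition reaches 70% but some replicates fall short; inactive means mean inhibition below 70%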
Target sequence (P26447 whole entry, looked up): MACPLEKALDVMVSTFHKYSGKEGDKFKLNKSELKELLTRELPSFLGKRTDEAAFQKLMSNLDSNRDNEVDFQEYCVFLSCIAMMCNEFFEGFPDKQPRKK
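Material: S100A4 monomer protein | Medium: HEPES pH 7.2 with CaCl2, KCl, NaCl, DTT, Triton | Reagent: Labelled myosin peptide probe, 5 nM | Doses: One dose per compound | Times: 5 min incubation before reading | Benchmarks: Neutral control DMSO, positive control TFP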
SIRT5 inh – blocks human SIRT5 desuccinylation of peptide | inhibition, % at 15 µM | actives 1.1% (n = 330,000) | Purified SirT5, succinyl-peptide AMC, trypsin-coupled fluorescence | AID 652115; in the data active means inhibition above about 15%; inconclusive means no clear call, values can overlap the other calls
Target sequence (Q9NXA8 whole entry, looked up): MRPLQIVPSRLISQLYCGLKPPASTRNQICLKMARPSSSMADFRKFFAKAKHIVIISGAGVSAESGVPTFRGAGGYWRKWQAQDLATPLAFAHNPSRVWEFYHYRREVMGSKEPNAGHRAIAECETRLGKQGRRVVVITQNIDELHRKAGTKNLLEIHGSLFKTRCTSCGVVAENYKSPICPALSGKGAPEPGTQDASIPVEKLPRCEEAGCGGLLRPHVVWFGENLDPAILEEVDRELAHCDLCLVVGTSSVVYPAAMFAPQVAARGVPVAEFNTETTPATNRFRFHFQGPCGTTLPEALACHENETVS
rRNA inh HTS – inhibits bacterial ribosomal RNA function over humanized ribosomes. E. coli WT GFP vs humanized-ribosome RFP mutants, fluorescence, 24 h; stronger effect = lower value; DMSO median 0, no signal -100. GFP signal change (wild-type ribosome), % (test concentration not listed). actives 1.6% (n = 350,000). AID 720706;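 active means significant combined selectivity score with lowered wild-type GFP, culture density cut under 30%, mutant RFP and density less affected; inactive means any of these conditions unmet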
Statin myotox sup – suppressors of simvastatin-induced myotoxicity in C2C12 myotubes; ATP luminescence, 48 h; scaled: DMSO 0, geranylgeraniol control 100; rescue of ATP level, % at 7.49 µM; actives 0.78% (n = 330,000); AID 602340;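 active means mean ATP rescue above about 67%, or every replicate alone reaching that limit, limit read from the data, passing the limit was not always enough; inconclusive means no clear call, values can overlap the other calls; inactive means mean under the limit and some replicate under it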;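 further: myotubes were challenged with 10 µM simvastatin during compound exposure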
Numbers stand for hits; – = inactive; ? = inconclusive; · = not tested or not shown.

SMILES | Cneo AK release | PGC1a acetyl inh | S100A4 inh HTS | SIRT5 inh | rRNA inh HTS | Statin myotox sup
CN(CC(=O)Nc1ccc(S(N)(=O)=O)cc1)Cc1ccccc1F | · | – | – | 20.8 | – | –
Cc1nn(-c2ccccc2)nc1C(=O)Nc1nnc(C(F)(F)F)s1 | – | – | – | – | -32 | –
O=C(COn1nnc2ccc(S(=O)(=O)N3CCOCC3)cc21)Nc1c(F)c(F)c(F)c(F)c1F | – | · | – | – | -20 | –
O=C(NC1CCN(C(=O)N2c3ccccc3Sc3ccccc32)CC1)c1ccccc1F | – | – | – | – | -20 | 76
C[C@@H]1CCCCO[C@@H](CN(C)S(=O)(=O)c2ccccc2)[C@H](C)CN([C@@H](C)CO)C(=O)c2cc(NS(=O)(=O)c3cccs3)ccc2O1 | – | – | – | – | – | ·
C[C@@H]1CN([C@H](C)CO)C(=O)c2cc(C#Cc3cccnc3)cnc2O[C@H]1CN(C)C | – | – | – | – | – | –
CO[C@H]1O[C@H](CO)[C@@H](OC(=O)Nc2cccc(F)c2)[C@H](OC(=O)Nc2ccccc2)[C@@H]1OC(=O)Nc1ccccc1 | – | – | – | – | · | ·
CC(C)Oc1ccc(C(=O)NCCCNC(=O)c2ccccn2)cc1 | – | – | – | 17 | – | –
COC(=O)CSC1=C(C#N)C(c2ccc3c(c2)OCO3)C2=C(CCCC2=O)N1 (stereo not drawn) | – | – | · | · | · | –
CCCC(=O)Nc1ccc2c(c1)C(=O)N(C)C[C@H](OC)[C@H](C)CN(Cc1ccc(-c3ccccn3)cc1)[C@@H](C)CO2 | – | – | – | · | – | –
Cc1sc2ncn(CC(=O)Nc3cccc(S(N)(=O)=O)c3)c(=O)c2c1-c1ccccc1 | – | – | – | – | -28.9 | –
O=C1CCC([N+](=O)[O-])C(c2ccc(Cl)cc2Cl)N1 (stereo not drawn) | – | – | · | · | · | 70
CO[C@@H]1CN(C)C(=O)c2cc(NC(=O)C3CCCCC3)ccc2OC[C@@H](C)N(Cc2nccs2)C[C@@H]1C | – | – | – | – | – | –
O=C(CSc1nnc(-c2ccncc2)n1Cc1ccco1)Nc1nc(-c2ccccc2)cs1 | – | – | · | · | · | 97.5
CO[C@H]1CN(C)C(=O)c2cc(NS(=O)(=O)c3ccc(C)cc3)ccc2OC[C@@H](C)N(C)C[C@H]1C | – | – | – | – | – | –
Cn1cc(/C=C/C(=O)N2CCCC(C(=O)c3cccc(C(F)(F)F)c3)C2)cn1 (stereo not drawn) | – | – | – | – | -29 | –
CCNC(=O)C1(C)CCCN(Cc2cccc(Oc3ccccc3)c2)C1 (stereo not drawn) | – | · | · | · | · | –
Cc1noc(C)c1S(=O)(=O)Nc1ccc2c(c1)CC(=O)N([C@H](C)CO)C[C@H](C)[C@@H](CN(C)Cc1ccc(Cl)c(Cl)c1)O2 | – | – | – | – | – | 134
COCC(=O)Nc1ccc2c(c1)[C@H]1C[C@H](CC(=O)N3CCc4ccccc4C3)O[C@@H](CO)[C@H]1O2 | – | – | – | – | – | –
Cc1ccc(S(=O)(=O)Nc2ccc3c(c2)C(=O)N([C@@H](C)CO)C[C@@H](C)[C@H](CN(C)S(=O)(=O)c2cn(C)cn2)OCCCC[C@@H](C)O3)cc1 | – | – | – | – | – | ·
C[C@H](CO)N1C[C@H](C)[C@@H](CN(C)S(=O)(=O)c2ccc(Cl)cc2)Oc2ccc(NS(=O)(=O)c3cn(C)cn3)cc2CC1=O | – | – | – | – | – | –
Cc1cccc(C)c1Nc1nnc(SCc2cc([N+](=O)[O-])cc3c2OCOC3)s1 | – | – | – | – | – | 244
Cc1ccc(S(=O)(=O)N2CCOCC2)cc1NC(=O)COC(=O)c1n[nH]c(=O)c2ccccc12 | · | – | – | 16 | – | ·
O=C(CN1CCCc2ccccc21)N/N=C/c1ccccc1 | · | · | – | – | · | ·
C[C@@H]1CN([C@@H](C)CO)C(=O)Cc2cc(NC(=O)Nc3ccc(C(F)(F)F)cc3)ccc2O[C@@H]1CN(C)Cc1ccc2c(c1)OCO2 | – | – | – | – | – | –
C[C@@H]1CCCCO[C@@H](CN(C)C(=O)Nc2ccc(C(F)(F)F)cc2)[C@@H](C)CN([C@H](C)CO)C(=O)c2cc(NC(=O)CCCCCC(=O)Nc3ccccc3N)ccc2O1 | – | – | – | · | – | ·
